pIC50: −log10 of the molar value.
Columns and labels:
DL tumor cells = test: In vitro tumoricidal activity; assay type: cell-based, murine; conditions: Mus musculus, read-out: growth inhibition, highest inhibition recorded
Raji = test: Tumoricidal activity against human lymphoma cell line Raji; assay type: cell-based
THP-1 = test: Tumoricidal activity against human lymphoma cell line THP-1; assay type: cell-based
U937 = test: Tumoricidal activity against human lymphoma cell line U937; assay type: cell-based; conditions: U-937
JE6.1 = test: Tumoricidal activity against human lymphoma cell line JE6.1; assay type: cell-based
[1] = tested on: CD4+CD25+FOXP3+ Treg cells; test: Flow cytometry of CD4+CD25+FOXP3+ Treg cells in DL mice; assay type: in vivo; conditions: in the spleen (so in the source); DL mouse 19.4%; Figure 2I
IFN-γ = IFN-γ production by CTLs derived from treated DL mice; assay type: in vivo; conditions: CD8+ T cells; text to Figure 5K
Method in brief: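 CD8+ T cells (CTLs) are taken from DL lymphoma-bearing mice treated with oral test compound plus rIL15-activated dendritic cells and compared with cells from untreated DL mice. IFN-γ is read by flow cytometry histogram. Data shown are representative of four experiments (n = 4).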

Cc1cccc(-c2nn3c(c2-c2ccnc4ccc(C(N)=O)cc24)CCC3)n1 [galunisertib]
inhibition at 10 µM (DL tumor cells): ~80% | pIC50 (Raji): 6.11 | pIC50 (THP-1): 6.96 | pIC50 (U937): 6.91 | pIC50 (JE6.1): 6.79 | CD4+CD25+ cells [1]: intermediate effect | IFN-γ in T cells derived from treated animals (IFN-γ): 52%

Reference: publication PMC7559877 (iScience, 2020)
